Results on 17 compounds are retold here after ChEMBL document CHEMBL1770091, “Synthesis and biological evaluation of benzyl styrylsulfonyl derivatives as potent anticancer mitotic inhibitors” (Bioorg Med Chem Lett, 2011).

Data set [1] is described as follows: Cytotoxicity against human MRC5 cells after 72 hrs by MTT assay. It counts as cell-based. Put shortly:
(§1)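 Standard 72-h MTT cytotoxicity assay, reported as GI50. Cancer lines were run alongside non-transformed MRC-5 lung fibroblasts.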

In data set [2] the test system is T47D. The data set is described as follows: Cytotoxicity against human T47D cells after 72 hrs by MTT assay. Type of data set: functional. Put shortly: as §1
Data set [3] can be described thus: Cytotoxicity against human MDA468 cells after 72 hrs by MTT assay. Type of data set: functional. To be noted: MDA-MB-468, 72 h. A digest of the protocol: (§2)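 MDA-468 cells were exposed to compound for 24, 48 or 72 h and growth inhibition was read by MTT assay. GI50 is the mean ± s.d. of three independent assays.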
The next data set deals with HCT-116. Put plainly: Cytotoxicity against human HCT116 cells after 72 hrs by MTT assay. It counts as functional. To be noted: HCT-116, 72 h. A digest of the protocol:
as §1

For data set [4], the system named is MCF7. The data set is described as follows: Cytotoxicity against human MCF7 cells after 72 hrs by MTT assay. Type of data set: functional. To be noted: MCF7, 72 h. Put shortly:
as §1

Data set [5] deals with MRC5. Put plainly: Ratio of GI50 for human MRC5 cells to GI50 for human HCT116 cells. A digest of the protocol: (§3)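 Selectivity was calculated as GI50 in non-transformed MRC-5 fibroblasts divided by GI50 in each cancer line. All GI50 values came from 72-h MTT assays.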
The test system of data set [6] is MRC5. The data set is described as follows: Ratio of GI50 for human MRC5 cells to GI50 for human MCF7 cells. A digest of the protocol: as §3
For data set [7], the system named is T47D. Put plainly: Ratio of GI50 for human MRC5 cells to GI50 for human T47D cells. A digest of the protocol: as §3
The subject of data set [8] is MRC5. The data set is described as follows: Ratio of GI50 for human MRC5 cells to GI50 for human MDA468 cells. Put shortly: as §3
The subject of the next data set is MDA-MB-468. Put plainly: Induction of apoptosis in human MDA468 cells assessed as appearance of apoptotic bodies after 20 hrs by annexinV/propidium iodide staining. Type of data set: functional, cell-based. Put shortly: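 After overnight culture, 4×10^5 cells per well were treated with compound at 0.5, 1 and 10 μM for 20 h. Apoptosis was measured by annexin V/PI double staining and flow analysis, scored as early (annexin V-positive) plus late (annexin V- and PI-positive) apoptotic cells. Mean ± s.d. of three independent experiments versus DMSO vehicle control.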

For data set [9], the system named is MRC5. The data set is described as follows: Metabolic stability of the compound in human MRC5 cells at 1 uM. Type of data set: ADME, cell-based. As to conditions: mrc5, 1 µM.
Data set [10] is described as follows: Cytotoxicity against human MDA468 cells after 48 hrs by MTT assay. It counts as functional. To be noted: MDA-MB-468, 48 h. A digest of the protocol: as §2
A short description of data set [11]: Cytotoxicity against human MDA468 cells after 24 hrs by MTT assay. Type of data set: functional. As to conditions: MDA-MB-468, 24 h. Put shortly: as §2
A short description of data set [12]: Cell cycle arrest in human MDA468 cells assessed as accumulation at G2/M phase at 0.5 uM after 20 hrs by flow cytometry. As to conditions: MDA-MB-468. It counts as functional, cell-based. Put shortly: (§4)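 Cells in exponential growth seeded at 4×10^5, incubated overnight at 37 °C in humidified 5% CO2, then exposed to compound for 20 h. Cells collected, washed once in cold PBS, resuspended in hypotonic fluorochrome solution, and analysed for cell-cycle distribution (% G2/M DNA content) by flow cytometry. Mean ± s.d. of three independent experiments; DMSO vehicle control.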

Data set [13] is described as follows: Cell cycle arrest in human MDA468 cells assessed as accumulation at G2/M phase at 1 uM after 20 hrs by flow cytometry. It counts as functional, cell-based. As to conditions: MDA-MB-468. A digest of the protocol:
as §4

Data set [14] relates to MCF7. Put plainly: Metabolic stability of the compound in human MCF7 cells at 1 uM. It counts as ADME, cell-based. As to conditions: mcf7, 1 µM.

As to `COc1ccc(CS(=O)(=O)/C=C/c2c(OC)cccc2OC)cc1[N+](=O)[O-]`, the GI50 at 72 h in data set [1] is more than 30 µM. In addition, the concentration for 50% growth inhibition (GI50) in the data set with T47D [2] was more than 30 µM; in data set [3], 5.46 µM; in the data set on HCT-116 it was 10.2 µM; in the data set with MCF7 [4], 13.7 µM.
For the compound `COc1ccc(CS(=O)(=O)/C=C/c2c(OC)cccc2OC)cc1N`, the RatioGI50 in the data set with MRC5 [5], with MRC5 [6], in the data set on T47D [7] and with MRC5 [8] was less than 280 in each case. Growth in data set [1] was halved (GI50 at 72 h) at 17.1 µM. Further, the concentration for 50% growth inhibition (GI50) was found to be 0.05 µM in the data set on T47D [2], 0.06 µM in data set [3], 0.02 µM in the data set on HCT-116 and 0.04 µM with MCF7 [4].
As for `COc1ccc(CS(=O)(=O)CC(=O)Nc2ccccc2)cc1[N+](=O)[O-]`, the GI50 at 72 h in [1] was more than 30 µM. The GI50 (in the data set with T47D [2]; in data set [3]; with HCT-116; in the data set with MCF7 [4]) was more than 30 µM each time.
As for `COc1ccc(OC)c(NC(=O)CS(=O)(=O)Cc2ccc(OC)c([N+](=O)[O-])c2)c1`, in [1], the GI50 at 72 h is more than 30 µM. In addition, the GI50 (with T47D [2]; in data set [3]; in the data set on HCT-116; in the data set with MCF7 [4]) was more than 30 µM throughout.
`COc1ccc(CS(=O)(=O)/C=C/c2ccc(OC)c(OC)c2OC)cc1N`: the concentration for 50% growth inhibition (GI50) at 72 h in data set [1] was more than 30 µM. Moreover, the 50% growth inhibitory concentration (GI50) with T47D [2] amounted to 5.9 µM; in data set [3] it was 3.48 µM; in the data set with HCT-116, 5.31 µM; with MCF7 [4], 5.95 µM.
The like results for `COc1ccc(CS(=O)(=O)CC(=O)Nc2c(C)cc(C)cc2C)cc1N` were, in that order, more than 30 µM, more than 30 µM, more than 30 µM, more than 30 µM and more than 30 µM.
In turn, `COc1cc(OC)c(/C=C/S(=O)(=O)Cc2ccc(OC)c(N)c2)c(OC)c1` yielded a GI50 at 72 h in [1] of 0.08 µM. In addition, the GI50 in [3] is 0.03 µM; with HCT-116, less than 0.01 µM; in the data set on MCF7 [4], less than 0.01 µM.
Consider `COc1cc(/C=C/S(=O)(=O)Cc2ccc(OC)c(N)c2)cc(OC)c1`, for which the RatioGI50 with MRC5 [5], in the data set on MRC5 [6], in the data set on T47D [7] and in the data set on MRC5 [8] was less than 80 in each case. Also, the GI50 at 72 h in data set [1] is more than 30 µM. In addition, the concentration for 50% growth inhibition (GI50) in the data set on T47D [2] turned out to be 0.53 µM; in [3], 0.52 µM; with HCT-116, 0.54 µM; in the data set with MCF7 [4], 0.49 µM.
In turn, `COc1cc(OC)c(NC(=O)CS(=O)(=O)Cc2ccc(OC)c([N+](=O)[O-])c2)c(OC)c1` showed a concentration for 50% growth inhibition (GI50) at 72 h in data set [1] of more than 30 µM. The GI50 in the data set on T47D [2] is more than 30 µM; in data set [3], more than 30 µM; in the data set with HCT-116, 18.8 µM; in the data set with MCF7 [4] it was more than 30 µM.
On to `COc1ccc(CS(=O)(=O)/C=C/c2ccc(OC)c(OC)c2OC)cc1[N+](=O)[O-]`, for which, in data set [1], the GI50 at 72 h is more than 30 µM. Moreover, the GI50 with T47D [2] was more than 30 µM; in data set [3] it was 21.9 µM; with HCT-116, 27.9 µM; in the data set on MCF7 [4] it was more than 30 µM.
Compound `COc1ccc(CS(=O)(=O)CC(=O)Nc2c(C)cc(C)cc2C)cc1[N+](=O)[O-]` came in with a GI50 at 72 h in data set [1] of 28 µM. For the same compound, the GI50 is more than 30 µM in the data set with T47D [2], more than 30 µM in [3], 7.91 µM in the data set with HCT-116 and more than 30 µM in the data set with MCF7 [4].
Take `COc1cc(OC)c(/C=C/[S+]([O-])Cc2ccc(OC)c(N)c2)c(OC)c1` (configuration not stated): the Activity result in the data set with MDA-MB-468 was “Dose-dependent effect”; in data set [12], 77%; in data set [13], 85%. Further, the Stability result in the data set on MRC5 [9] and with MCF7 [14] was “Stable” each time. The GI50 in [10] was 0.137 µM; in data set [11], 0.559 µM; with T47D [2] it was 0.06 µM; in [3], less than 0.01 µM; in the data set on HCT-116, less than 0.01 µM; in the data set on MCF7 [4], less than 0.01 µM. Further, the GI50 at 72 h in data set [1] was more than 30 µM.
For `COc1cc(OC)c(/C=C/S(=O)(=O)Cc2ccc(OC)c(NCC(=O)O)c2)c(OC)c1` [RIGOSERTIB], the Activity result in the data set on MDA-MB-468 was “Dose-dependent effect”; in data set [12] it was 58%; in data set [13], 84%. Besides, the Stability entry with MRC5 [9] and with MCF7 [14] was “Stable” throughout. The GI50 is 0.302 µM in [10]; 0.601 µM in data set [11]; less than 0.01 µM in the data set with T47D [2]; 0.02 µM in data set [3]; 0.05 µM with HCT-116; 0.05 µM in the data set with MCF7 [4]. Further, halving of growth in [1] (GI50 at 72 h) required 0.71 µM.
The compound `COc1cc(OC)c(/C=C/S(=O)(=O)Cc2ccc(OC)c([N+](=O)[O-])c2)c(OC)c1` had a GI50 at 72 h in data set [1] of 2.91 µM. The figures for the GI50 with HCT-116 and with MCF7 [4] were 0.66 µM and 0.88 µM, respectively.
The like results for `COc1cc(OC)c(/C=C/S(=O)(=O)Cc2ccc(OC)c(NC(C)=O)c2)c(OC)c1` were, in that order, 0.81 µM, 0.15 µM and 0.35 µM.
In the case of `COc1ccc(CS(=O)(=O)CC(=O)Nc2ccccc2)cc1N`, the GI50 at 72 h in data set [1] was more than 30 µM. Also, the concentration for 50% growth inhibition (GI50) (with T47D [2]; in data set [3]; in the data set with HCT-116; in the data set with MCF7 [4]) was more than 30 µM in each case.
`COc1cc(/C=C/S(=O)(=O)Cc2ccc(OC)c([N+](=O)[O-])c2)cc(OC)c1` had a concentration for 50% growth inhibition (GI50) at 72 h in [1] of more than 30 µM. In addition, the GI50 in the data set with T47D [2] is more than 30 µM; in data set [3] it was 16.5 µM; in the data set on HCT-116, more than 30 µM; with MCF7 [4] it was more than 30 µM.
